Test results from publication PMC5884014 (Neoplasia (New York, N.Y.), 2017).
Marks after values point to notes of the source that are not given here.

How the values were obtained:
FHC = assay: Cytotoxicity assay; format: cell-based, human; settings: Homo sapiens, FHC, 72 h
HCT116 = assay: Cytotoxicity assay; format: cell-based, human; settings: Homo sapiens, HCT-116, 72 h
RKO = assay: Cytotoxicity assay; format: cell-based, human; settings: Homo sapiens, RKO, 72 h
LS174T = assay: Cytotoxicity assay; format: cell-based, human; settings: Homo sapiens, LS174T, 72 h
LoVo = assay: Cytotoxicity assay; format: cell-based, human; settings: Homo sapiens, LoVo, 72 h
Colo205 = assay: Cytotoxicity assay; format: cell-based, human; settings: Homo sapiens, COLO 205, 72 h
DLD-1 = assay: Cytotoxicity assay; format: cell-based, human; settings: Homo sapiens, DLD-1, 72 h
HT-29 = assay: Cytotoxicity assay; format: cell-based, human; settings: Homo sapiens, HT-29, 72 h
SW620 = assay: Cytotoxicity assay; format: cell-based, human; settings: Homo sapiens, SW-620, 72 h
Caco-2 = assay: Cytotoxicity assay; format: cell-based; settings: Homo sapiens, Caco-2, 72 h
H3347 = assay: Cytotoxicity assay; format: cell-based, human; settings: Homo sapiens, H3347, 72 h
RKO cells [1] = assay: Comet and modified comet assays; format: cell-based, human; settings: 24 h, SL-1 0.75 μM, 5-FU […], alone or combined
How it was run: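 RKO cells were exposed to the test compound and/or 5-FU for 24 h and then processed by comet assay. The read-out was tail moment, reported as means ± SD (n = 3) and compared by Student's t test. Synergy on tail moment was expressed as a combination index (CI).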

RKO cells [2] = assay: Annexin V staining assay; format: cell-based, human
[3] = Toxicology examination: complete blood counts; format: in vivo; settings: ICR mice, 5-FU 50 mg/kg i.p., SL-1 30, oxaliplatin 7.5, cisplatin 7.5 mg/kg i.v.
[4] = Toxicology examination: serum biochemistry; format: in vivo; settings: ICR mice, 5-FU 50 mg/kg i.p., SL-1 30, oxaliplatin 7.5, cisplatin 7.5 mg/kg i.v.
[5] = system: HexA-rev and HexB-rev fragments; assay: Guanine-N7 alkylation, Maxam-Gilbert method; format: binding; settings: 3'-end-labeled DNA, 37°C, 2 h, pH 7.4
How it was run: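 Sixty-four symmetrical hexanucleotide fragments (HexA-rev, HexB-rev) were 3′-end-labelled, gel-purified on polyacrylamide, and reacted with the test compound. Guanine-N7 alkylation sites were mapped by the Maxam-Gilbert method. A weighted consensus sequence logo was generated with Seq2Logo 3.4.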

O=c1[nH]cc(F)c(=O)[nH]1 [5-FU, 5-fluorouracil]
IC50 (FHC): 21.9 ± 2.49 µM
IC50 (HCT116): 2.88 ± 0.33 µM
IC50 (RKO): 6.15 ± 1.63 µM
IC50 (LS174T): 18.6 ± 0.26 µM
IC50 (LoVo): 25.8 ± 0.74 µM
IC50 (Colo205): 6.8 ± 3.05 µM
IC50 (DLD-1): 16.9 ± 5.3 µM
IC50 (HT-29): 2.27 ± 0.41 µM
IC50 (SW620): 18.5 ± 4.05 µM
IC50 (Caco-2): > 50 µM
IC50 (H3347): 5.89 ± 0.5 µM
tail moment (RKO cells [1]): 3.9 ± 0.4 μm
mode of cell death (RKO cells [2]): mainly caused necrotic cell death
BASO ([3]; 2 days): 0.01 ± 0.01 10^9/l
EO ([3]; 2 days): 0.06 ± 0.01* 10^9/l
HCT ([3]; 2 days): 27.94 ± 3.75 %
HGB ([3]; 2 days): 10.58 ± 2.62 g/dL
LYMPH ([3]; 2 days): 4.22 ± 0.45 10^9/l
MCH ([3]; 2 days): 14.94 ± 3.04 pg
MCHC ([3]; 2 days): 27.50 ± 4.71 g/dL
MCV ([3]; 2 days): 57.06 ± 3.75 fL
MONO ([3]; 2 days): 0.02 ± 0.01 10^9/l
NEUT ([3]; 2 days): 0.78 ± 0.40 10^9/l
PLT ([3]; 2 days): 873.00 ± 141.40** 10^9/l
RBC ([3]; 2 days): 4.98 ± 1.72* 10^12/l
WBC ([3]; 2 days): 5.09 ± 0.23 10^9/l
BASO ([3]; 14 days): 0.01 ± 0.01 10^9/l
EO ([3]; 14 days): 0.08 ± 0.01*** 10^9/l
HCT ([3]; 14 days): 45.53 ± 1.61 %
HGB ([3]; 14 days): 13.08 ± 0.25 g/dL
LYMPH ([3]; 14 days): 2.62 ± 0.94 10^9/l
MCH ([3]; 14 days): 16.25 ± 0.35 pg
MCHC ([3]; 14 days): 28.73 ± 0.48 g/dL
MCV ([3]; 14 days): 56.48 ± 1.73 fL
MONO ([3]; 14 days): 0.06 ± 0.10 10^9/l
NEUT ([3]; 14 days): 0.64 ± 0.17 10^9/l
PLT ([3]; 14 days): 745.75 ± 116.31* 10^9/l
RBC ([3]; 14 days): 8.06 ± 0.24*** 10^12/l
WBC ([3]; 14 days): 3.40 ± 1.21 10^9/l
ALP ([4]; 2 days): 359.25 ± 72.22 U/l
ALT ([4]; 2 days): 23.25 ± 4.97 U/l
AST ([4]; 2 days): 63.50 ± 13.24 U/l
BUN ([4]; 2 days): 23.65 ± 1.50 mg/dL
CRE ([4]; 2 days): 0.23 ± 0.1 mg/dL
GLU ([4]; 2 days): 577.25 ± 36.55 mg/dL
ALP ([4]; 14 days): 177.50 ± 119.69 U/l
BUN ([4]; 14 days): 22.20 ± 3.42 mg/dL
CRE ([4]; 14 days): 0.25 ± 0.10 mg/dL
GLU ([4]; 14 days): 244.00 ± 86.63 mg/dL
GOT/AST ([4]; 14 days): 53.00 ± 3.56 U/l
GPT/ALT ([4]; 14 days): 46.50 ± 7.85 U/l

Cc1ccc(Nc2c3ccccc3nc3c(C)cccc23)cc1NC(=O)Nc1ccc(N(CCCl)CCCl)cc1 [BO-1051]
consensus sequence / binding pattern of guanine-N7 alkylation [5]: no distinct binding sequence

CN(C)CCNC(=O)c1cccc(NC(=O)Nc2ccc(N(CCCl)CCCl)cc2)c1.Cl [BO-1055]
consensus sequence / binding pattern of guanine-N7 alkylation [5]: no distinct binding sequence
